From ChEMBL document CHEMBL3872287, “Novel 2-Substituted 7-Azaindole and 7-Azaindazole Analogues as Potential Antiviral Agents for the Treatment of Influenza” (ACS Med Chem Lett, 2017) come the findings set out here.

The target in series [1] is T1, aldehyde oxidase (Homo sapiens, UniProt Q06278).
T1 sequence (Q06278 whole entry): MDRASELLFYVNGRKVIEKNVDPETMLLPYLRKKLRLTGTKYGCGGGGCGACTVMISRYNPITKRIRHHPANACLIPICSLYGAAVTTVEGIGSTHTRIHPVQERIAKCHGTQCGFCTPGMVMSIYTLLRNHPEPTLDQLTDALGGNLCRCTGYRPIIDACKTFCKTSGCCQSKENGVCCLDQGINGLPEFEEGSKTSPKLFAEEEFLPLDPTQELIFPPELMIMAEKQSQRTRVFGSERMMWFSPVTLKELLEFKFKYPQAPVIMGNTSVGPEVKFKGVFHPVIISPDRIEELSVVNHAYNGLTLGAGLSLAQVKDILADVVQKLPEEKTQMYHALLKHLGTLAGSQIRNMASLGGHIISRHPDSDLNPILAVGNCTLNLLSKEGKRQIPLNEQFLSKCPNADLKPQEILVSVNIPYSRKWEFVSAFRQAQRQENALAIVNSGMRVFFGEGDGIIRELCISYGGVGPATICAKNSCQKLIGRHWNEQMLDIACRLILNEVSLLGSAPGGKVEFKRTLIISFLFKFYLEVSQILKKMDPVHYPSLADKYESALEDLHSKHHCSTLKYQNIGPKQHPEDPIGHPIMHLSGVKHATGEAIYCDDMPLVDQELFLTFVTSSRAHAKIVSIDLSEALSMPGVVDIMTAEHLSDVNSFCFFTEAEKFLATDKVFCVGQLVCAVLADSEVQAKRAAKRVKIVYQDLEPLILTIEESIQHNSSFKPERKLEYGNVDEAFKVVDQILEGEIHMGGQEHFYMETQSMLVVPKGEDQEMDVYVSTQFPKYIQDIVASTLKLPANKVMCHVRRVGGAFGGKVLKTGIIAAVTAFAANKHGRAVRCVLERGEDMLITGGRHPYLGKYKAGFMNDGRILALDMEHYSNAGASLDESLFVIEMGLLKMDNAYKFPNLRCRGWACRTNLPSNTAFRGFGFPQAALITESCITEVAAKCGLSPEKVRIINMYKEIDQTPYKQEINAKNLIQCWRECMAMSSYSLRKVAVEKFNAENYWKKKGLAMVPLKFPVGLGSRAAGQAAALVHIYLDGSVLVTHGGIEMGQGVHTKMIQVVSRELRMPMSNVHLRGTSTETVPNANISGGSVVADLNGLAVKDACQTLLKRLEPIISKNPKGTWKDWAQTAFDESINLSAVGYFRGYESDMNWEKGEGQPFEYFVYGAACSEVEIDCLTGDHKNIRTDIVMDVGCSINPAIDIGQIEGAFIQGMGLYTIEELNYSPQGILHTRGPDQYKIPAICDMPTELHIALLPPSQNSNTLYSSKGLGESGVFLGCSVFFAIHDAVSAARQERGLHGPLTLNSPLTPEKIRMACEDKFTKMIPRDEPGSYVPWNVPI
Nature of the series: Drug metabolism in human liver cytosol assessed as aldehyde oxidase-mediated metabolism by measuring amount of parent compound remaining measured over 4 hrs in absence of aldehyde oxidase inhibitor raloxifene by MS/MS analysis. Format: ADME. The conditions noted are these: read-out: Stability. The procedure, abridged: (§1)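 Test compounds were incubated in triplicate at 1 µM in human liver cytosol (1 mg/mL protein) at 37 °C for 4 hours, with or without the aldehyde oxidase inhibitor raloxifene.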

Series [2] has as its target T1, aldehyde oxidase. Nature of the series: Drug metabolism in human liver cytosol assessed as aldehyde oxidase-mediated metabolism by measuring amount of parent compound remaining measured over 4 hrs in presence of aldehyde oxidase inhibitor raloxifene by MS/MS analysis. The format is ADME. The following applies: read-out: Stability. The procedure, abridged: as §1
A short description of series [3]: Antiviral activity against Influenza A virus (A/Puerto Rico/8/34(H1N1)) infected in MDCK cells assessed as decrease in negative strand HA RNA levels after 20 hrs by bDNA hybridization method. The format is functional, Influenza A virus (A/Puerto Rico/8/1934(H1N1)). The procedure, abridged:
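Viral RNA in infected cells quantified by branched DNA assay. EC90 is the test-compound concentration giving viral RNA levels equal to 10% of control wells.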

Series [4] is described as follows: Cmax in rat at 3 mg/kg, po. The format is ADME, organism-based. On the set-up: dose 3 mg/kg, route oral. The following applies: in vivo.
The nature of series [5]: Volume of distribution in steady state in rat at 1 mg/kg, iv. The format is ADME, organism-based. The following applies: in vivo, read-out: Vdss.
Series [6] can be described thus: Clearance in rat at 1 mg/kg, iv. The format is ADME, organism-based. The following applies: in vivo.
Series [7] in a line: Cmax in mouse at 30 mg/kg, po. Format: ADME, organism-based. Also on record: dose 30 mg/kg, route oral. The following applies: in vivo.
Series [8] is described as follows: AUC (0 to infinity) in rat at 3 mg/kg, po. Format: ADME, organism-based. The conditions noted are these: in vivo. On the set-up: dose 3 mg/kg, time infinity, route oral.
Series [9] can be described thus: Oral bioavailability in rat at 3 mg/kg. The conditions noted are these: in vivo. The format is ADME, organism-based.
Series [10] in a line: AUC in mouse at 30 mg/kg, po. Format: ADME, organism-based. The conditions noted are these: in vivo.
Series [11] is described as follows: Half life in rat at 1 mg/kg, iv. The following applies: in vivo. The format is ADME, organism-based.

Where only a bound is given, the exact number is not on record here.

For `O=C(N[C@@H]1CCC[C@H](Nc2nc(-c3c[nH]c4ncc(F)cc34)ncc2F)C1)N1CCOCC1`, the remaining at 4 h was found to be 7% on aldehyde oxidase [1] and 103% on aldehyde oxidase [2].

One may read the EC90 as the concentration needed for an effect of 90%. Consider `O=C(N[C@@H]1CCC[C@H](Nc2nc(-c3c(CO)[nH]c4ncc(F)cc34)ncc2F)C1)N1CC[C@@H](F)C1`, for which the EC90 in series [3] (Influenza A virus, MDCK, 20 h) was found to be 10 nM. Further, the remaining at 4 h at aldehyde oxidase [1] worked out at 105%; on aldehyde oxidase [2] it was 114%.

With `Cn1cnc(C(=O)N[C@@H]2CCC[C@H](Nc3nc(-c4n[nH]c5ncc(F)cc45)ncc3F)C2)c1`, the 90% effect concentration (EC90) in series [3] (Influenza A virus, MDCK, 20 h) is 15 nM. Further, the remaining at 4 h was 40% at aldehyde oxidase [1] and 103% at aldehyde oxidase [2].

A word on the Cmax: it is the peak of the concentration-time curve. Broadly, the clearance is the volume of plasma or blood freed of the substance per unit of time. As usually defined, the AUC(0-inf) is total exposure, with the tail of the curve extrapolated. Low values mean low exposure, high ones high exposure. As usually defined, the bioavailability is the share of a dose that reaches the circulation, judged against a reference dose that is usually intravenous. By AUC is commonly meant concentration integrated over time. By half-life is commonly meant how long it takes for the measured level to halve. A higher half-life goes with slow decline. With `O=C(N[C@@H]1CCC[C@H](Nc2nc(-c3c[nH]c4ncc(F)cc34)ncc2F)C1)N1CCCC1`, in series [3] (Influenza A virus, MDCK, 20 h), the concentration for an effect of 90% (EC90) is 1 nM. Further, the values for the Cmax in series [4] and in [7] were 2600 ng/mL and 61100 ng/mL, respectively. In series [5], the Vd was 0.3 L/kg. The compound further showed a clearance in series [6] of 1.2 mL/min/kg. In [8], this compound displayed an AUC(0-inf) of 30300 ng·h/mL. For the same compound, in series [9], the bioavailability stood at 82%. The compound also came in with an AUC in series [10] of 336000 ng·h/mL. This compound had a half-life in series [11] of 3.2 h. Also, the remaining at 4 h stood at 4% at aldehyde oxidase [1] and 99% at aldehyde oxidase [2].

With `O=C(O)[C@H]1C2CCC(CC2)[C@@H]1Nc1nc(-c2n[nH]c3ncc(F)cc23)ncc1F`, the EC90 in [3] (Influenza A virus, MDCK, 20 h) was determined as 3 nM.

In the case of `O=C(N[C@@H]1CCC[C@H](Nc2nc(-c3c(C4CC4)[nH]c4ncc(F)cc34)ncc2F)C1)N1CCCC1`, the concentration for an effect of 90% (EC90) in series [3] (Influenza A virus, MDCK, 20 h) is over 3300 nM.

With `O=C(N[C@@H]1CCC[C@H](Nc2nc(-c3n[nH]c4ncc(F)cc34)ncc2F)C1)N1CCCC1`, in series [3] (Influenza A virus, MDCK, 20 h), the EC90 was 2 nM. Further, the Cmax in series [4] came to 200 ng/mL; in series [7], 32100 ng/mL. Moreover, the Vd in [5] turned out to be 0.4 L/kg. Moreover, the clearance in series [6] is 7.7 mL/min/kg. Further, in series [8], the total exposure AUC(0-inf) stood at 1200 ng·h/mL. Besides, the bioavailability in series [9] was found to be 15.3%. Moreover, the AUC in [10] stood at 44500 ng·h/mL. Besides, the half-life in series [11] is 1.5 h. Besides, the values for the remaining at 4 h on aldehyde oxidase [1] and on aldehyde oxidase [2] were 1% and 101%, respectively.

Consider `O=C(O)c1[nH]c2ncc(F)cc2c1-c1ncc(F)c(N[C@H]2CCC[C@@H](NC(=O)N3CCCC3)C2)n1`, for which, in [3] (Influenza A virus, MDCK, 20 h), the EC90 was determined as 2200 nM.

Take `Cc1[nH]c2ncc(F)cc2c1-c1ncc(F)c(N[C@H]2CCC[C@@H](NC(=O)N3CCCC3)C2)n1`: in [3] (Influenza A virus, MDCK, 20 h), the 90% effect concentration (EC90) was determined as 280 nM. Moreover, the remaining at 4 h on aldehyde oxidase [1] and at aldehyde oxidase [2] was 103% in each case.

On to `O=C(N[C@@H]1CCC[C@H](Nc2nc(-c3c(/C=N/O)[nH]c4ncc(F)cc34)ncc2F)C1)N1CCCC1`, for which, in series [3] (Influenza A virus, MDCK, 20 h), the EC90 worked out at 91 nM.

As for `O=C(N[C@@H]1CCC[C@H](Nc2nc(-c3n[nH]c4ncc(F)cc34)ncc2F)C1)N1CCOCC1`, the EC90 in series [3] (Influenza A virus, MDCK, 20 h) worked out at 14 nM.

Consider `O=C(N[C@@H]1CCC[C@H](Nc2nc(-c3n[nH]c4ncc(F)cc34)ncc2F)C1)c1ccsc1`, for which the concentration for an effect of 90% (EC90) in series [3] (Influenza A virus, MDCK, 20 h) was found to be 1 nM. For the same compound, the remaining at 4 h was 0% on aldehyde oxidase [1] and 107% at aldehyde oxidase [2].

On to `O=C(N[C@@H]1CCC[C@H](Nc2nc(-c3n[nH]c4ncc(F)cc34)ncc2F)C1)N1CC[C@@H](F)C1`, for which the EC90 in series [3] (Influenza A virus, MDCK, 20 h) is 1 nM. Further, the results for the remaining at 4 h on aldehyde oxidase [1] and at aldehyde oxidase [2] were 0.6% and 98%, respectively.

`O=C(N[C@@H]1CCC[C@H](Nc2nc(-c3c(CO)[nH]c4ncc(F)cc34)ncc2F)C1)N1CCCC1`: the EC90 in series [3] (Influenza A virus, MDCK, 20 h) came out at 28 nM. For the same compound, the Cmax came out at 2800 ng/mL in series [4] and 37700 ng/mL in [7]. Further, the Vd in series [5] came out at 0.6 L/kg. In addition, the clearance in series [6] came out at 6.2 mL/min/kg. In addition, in series [8], the AUC(0-inf) came to 9700 ng·h/mL. Moreover, in series [9], the bioavailability stood at 100%. For the same compound, in series [10], the AUC came out at 101000 ng·h/mL. Also, the half-life in [11] was 2.3 h. Moreover, the figures for the remaining at 4 h on aldehyde oxidase [1] and at aldehyde oxidase [2] were 100% and 96%, respectively.

With `CC(O)c1[nH]c2ncc(F)cc2c1-c1ncc(F)c(N[C@H]2CCC[C@@H](NC(=O)N3CCCC3)C2)n1` (stereo in doubt; 21a), the 90% effect concentration (EC90) in [3] came out at 27 nM.

`CC(O)c1[nH]c2ncc(F)cc2c1-c1ncc(F)c(N[C@H]2CCC[C@@H](NC(=O)N3CCCC3)C2)n1` (stereo in doubt; 21b): in [3], the EC90 came out at 460 nM. Besides, the remaining at 4 h on aldehyde oxidase [1] and on aldehyde oxidase [2] was 99% each time.
